The values below come from PMC11494403 (Nature plants, 2024).

Test [1] in a line: MST, binding to Alexa Fluor 647-labelled oligogalacturonide OG7–13^647. Particulars: relative to wild-type RALF22. In a few lines: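 Wild-type or mutant peptide, titrated from 200µM, against 40nM Alexa Fluor 647-labelled, fully demethylesterified 7-13mer oligogalacturonide. Incubated 10min at RT, then thermophoresis on a Monolith NT.115 at medium MST power and 80% LED excitation. Data kept only at S/N >5 with no aggregation or ligand-induced initial fluorescence change. Kd averaged over 3 independent experiments.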

In another test the test system is root. The settings on record: RALF1-induced; cited from earlier work.
The test system of a further test is RHs. The settings on record: 2 day exposure to exogenous RALF1; cited from earlier work.

Consider “AQKKYISYGAMARNSVPCSARGASYYNCQAGAQANPYSRGCSTITRCRR [RALF22^R82A,R90A,R100A]”, for which the “fold reduction in affinity for OG7–13^647” value in test [1] was determined as 5.2 fold.
“RALF1: exogenous RALF1 peptide of an earlier study (ATTKYISYQSLKRNSVPCSRRGASYYNCQNGAQANPYSRGCSKIARCRS; Protein RALF-like 1; UniProt Q9SRY3 72-120, looked up)”: the root growth entry in the test on root was “root growth inhibition”. Further, in the test on RHs, the root hair length result was “longer RHs”.
